Source: ChEMBL document CHEMBL2016474, “Structure-activity analysis and cell-based optimization of human galactokinase inhibitors” (ACS Med Chem Lett, 2011)
Calls of active or inactive are those of the source. No cut-off for these calls is given here.

How the values were obtained:
Galactokinase [1] = target: T1, Galactokinase (Homo sapiens, UniProt P51570); assay: Inhibition of human galactokinase after 30 mins by Kinase-GloTM assay
Summary of the method: (§1)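 GALK in vitro inhibition with IC50 determination; each value from three replicate measurements, given with standard deviation. Compounds not active below 50 μM recorded as exceeding that concentration.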

Galactokinase [2] = target: T1, Galactokinase; assay: Inhibition of […] in human primary fibroblasts derived from GALT-deficient patients assessed as reduction in accumulation of gal-1P at 50 uM preincubated overnight prior galactose challenge measured after 4 hrs
Summary of the method: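 Intracellular GALK inhibition in primary fibroblasts from classic galactosemia (GALT-deficient) patients. Compound given at 50 or 100 μM. Read-out is the percent reduction of cellular gal-1P accumulation.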

Galactokinase [3] = target: T1, Galactokinase; assay: Inhibition of human […] at >50 uM after 30 mins by Kinase-GloTM assay; summary of the method: as §1
[4] = Toxicity in human primary fibroblasts assessed as lethality at >= 50 uM within 1 hr; format: cell-based; settings: fibroblast
[5] = Toxicity in human primary fibroblasts assessed as visible signs of lethality at 50 uM; format: cell-based; settings: fibroblast
[6] = Toxicity in human primary fibroblasts; format: cell-based; settings: fibroblast

T1 sequence (P51570 whole entry): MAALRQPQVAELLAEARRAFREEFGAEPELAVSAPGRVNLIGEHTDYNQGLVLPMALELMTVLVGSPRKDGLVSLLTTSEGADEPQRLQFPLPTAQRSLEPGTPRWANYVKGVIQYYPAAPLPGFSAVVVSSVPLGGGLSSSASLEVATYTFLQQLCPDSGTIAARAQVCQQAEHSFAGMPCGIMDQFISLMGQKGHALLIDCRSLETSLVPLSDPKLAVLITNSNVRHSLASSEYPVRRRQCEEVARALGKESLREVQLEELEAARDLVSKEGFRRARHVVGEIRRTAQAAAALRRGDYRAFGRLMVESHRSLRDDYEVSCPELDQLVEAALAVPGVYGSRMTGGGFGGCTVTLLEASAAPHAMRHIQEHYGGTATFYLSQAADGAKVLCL

Structure (SMILES) | IC50 (Galactokinase [1]) | inhibition (Galactokinase [3]) | further results
N#CC1=C(SCc2cccc(N3CCOCC3)c2)SC(c2cc(O)ccc2O)NC1=O (stereo not given) | 900 nM |  | inhibition (Galactokinase [2]): inactive
CC(=O)Oc1ccc(C2NC(=O)C(C#N)=C(SCc3ccccc3)S2)cc1OC(C)=O (stereo not given) |  |  | Activity [4]: Toxic
N#CC1=C(SCc2ccccc2)SC(c2ccc(O)c(O)c2)NC1=O (stereo not given) |  |  | Activity [6]: Toxic
CSC1=C(C#N)C(=O)NC(c2ccccc2O)S1 (stereo not given) |  |  | inhibition (Galactokinase [1]): Active
CSC1=C(C#N)C(=O)NC(c2ccc(Cl)cc2Cl)S1 (stereo not given) |  | inactive | 
N#CC1=C(SCc2cccc(N3CCOCC3)c2)SC(c2ccc(O)c(O)c2)NC1=O (stereo not given) | 1200 nM |  | inhibition (Galactokinase [2]): 16%; Activity [5]: Non-toxic
CCCCSC1=C(C#N)C(=O)NC(c2ccccc2O)S1 (stereo not given) |  | inactive | 
N#CC1=C(SCc2ccccc2)SC(c2ccc(C(=O)O)cc2)NC1=O (stereo not given) |  |  | inhibition (Galactokinase [1]): Active
N#CC1=C(SCc2ccc(O)cc2)SC2(CCC(C(=O)O)CC2)NC1=O (stereo not given) |  | inactive | 
CC1(C)NC(=O)C(C#N)=C(SCc2ccccc2)S1 |  | inactive | 

Continued, in another order:

IC50 (Galactokinase [1]) | inhibition (Galactokinase [3]) | Structure (SMILES) | further results
 | inactive | N#CC1=C(SCc2ccccc2)SCNC1=O | 
 | inactive | CC1NC(=O)C(C#N)=C(SCc2ccccc2)S1 (stereo not given) | 
2400 nM |  | N#CC1=C(SCc2cccc(N3CCOCC3)c2)SC(c2ccc(O)cc2)NC1=O (stereo not given) | inhibition (Galactokinase [2]): inactive; Activity [5]: Non-toxic
22500 nM |  | N#CC1=C(SCc2ccccc2)SC(c2ccc3c(c2)OCO3)NC1=O (stereo not given) | 
12000 nM |  | N#CC1=C(SCc2ccccc2)SC(c2ccccc2O)NC1=O (stereo not given) | 
50000 nM |  | N#CC1=C(SCc2ccccc2)SC(c2cccc(O)c2)NC1=O (stereo not given) | 
700 nM |  | N#CC1=C(SCc2ccccc2)SC(c2cc(O)ccc2O)NC1=O (stereo not given) | 
1200 nM |  | N#CC1=C(SCc2ccccc2)SC(c2ccc(O)cc2O)NC1=O (stereo not given) | 
1800 nM |  | N#CC1=C(SCc2ccccc2)SC(c2ccc(O)cc2)NC1=O (stereo not given) | 
> 50000 nM |  | COc1ccc(C2NC(=O)C(C#N)=C(SCc3ccccc3)S2)cc1 (stereo not given) | 
